Assay results as given in ChEMBL document CHEMBL1134236, “Anti-MRSA cephems. Part 1: C-3 substituted thiopyridinium derivatives” (Bioorg Med Chem Lett, 2001).
Values after ≈ are worked out from the molar mass of the structure shown.

The compounds below were run on Staphylococcus aureus (assay: Minimum inhibitory concentration against methicillin-resistant Staphylococcus aureus (MRSA) A27223 in the presence of 50% calf serum.). Settings: not given.
Type: functional
Procedure, shortened: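 NCCLS broth MIC in Mueller-Hinton broth with 2% NaCl plus 50% calf serum. Inoculum about 5×10⁵ CFU/mL, incubated at 35 °C for 24 h. Read as the lowest concentration with no visible growth.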

SMILES	MIC
Cc1cc(SCC2=C(C(=O)[O-])N3C(=O)[C@@H](NC(=O)CSc4cc(Cl)ccc4Cl)[C@H]3SC2)cc(CCC(=O)O)[n+]1CCO	4 µg/mL
C[n+]1ccc(SCC2=C(C(=O)[O-])N3C(=O)[C@@H](NC(=O)CSc4cc(Cl)ccc4Cl)[C@H]3SC2)cc1CCCC(=O)O	8 µg/mL
NCCC[n+]1ccc(SCC2=C(C(=O)O)N3C(=O)[C@@H](NC(=O)CSc4cc(Cl)nc(Cl)c4)[C@H]3SC2)cc1CCCC(=O)O.O=C(O)C(F)(F)F.O=C([O-])C(F)(F)F	4 µg/mL
Cc1cc(SCC2=C(C(=O)[O-])N3C(=O)[C@@H](NC(=O)CSc4cc(Cl)ccc4Cl)[C@H]3SC2)cc(CCC(=O)O)[n+]1-c1cccc(O)c1	8 µg/mL
Cc1cc(SCC2=C(C(=O)[O-])N3C(=O)[C@@H](NC(=O)CSc4cc(Cl)ccc4Cl)[C@H]3SC2)cc(CCC(=O)O)[n+]1CCc1cccs1	8 µg/mL
Cc1cc(SCC2=C(C(=O)[O-])N3C(=O)[C@@H](NC(=O)CSc4cc(Cl)ccc4Cl)[C@H]3SC2)cc(CCC(=O)O)[n+]1Cc1cccs1	8 µg/mL
Cc1cc(SCC2=C(C(=O)[O-])N3C(=O)[C@@H](NC(=O)CSc4cc(Cl)ccc4Cl)[C@H]3SC2)cc(CCc2ccc(Cl)s2)[n+]1CC[C@@H](O)C(=O)O	8 µg/mL
Cc1cc(SCC2=C(C(=O)[O-])N3C(=O)[C@@H](NC(=O)CSc4cc(Cl)ccc4Cl)[C@H]3SC2)cc(CCc2ccccc2)[n+]1CCS(=O)(=O)O	4 µg/mL
CSCCC[n+]1c(C)cc(SCC2=C(C(=O)[O-])N3C(=O)[C@@H](NC(=O)CSc4cc(Cl)ccc4Cl)[C@H]3SC2)cc1CCC(=O)O	4 µg/mL

The compounds below were run on Staphylococcus aureus (assay: Minimum inhibitory concentration against methicillin-resistant Staphylococcus aureus (MRSA) A27223). Settings: not given.
Type: functional
Procedure, shortened: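 Broth microdilution per NCCLS in Mueller-Hinton broth with 2% NaCl. Inoculum about 5×10⁵ CFU/mL, incubated at 35 °C for 24 h. MIC is the lowest drug concentration that inhibits all visible growth.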

SMILES	MIC
Cc1cc(SCC2=C(C(=O)[O-])N3C(=O)[C@@H](NC(=O)CSc4cc(Cl)ccc4Cl)[C@H]3SC2)cc(CCC(=O)O)[n+]1CCO	2 µg/mL (≈ 2.97 µM)
C[n+]1ccc(SCC2=C(C(=O)[O-])N3C(=O)[C@@H](NC(=O)CSc4cc(Cl)ccc4Cl)[C@H]3SC2)cc1CCCC(=O)O	4 µg/mL (≈ 6.22 µM)
NCCC[n+]1ccc(SCC2=C(C(=O)O)N3C(=O)[C@@H](NC(=O)CSc4cc(Cl)nc(Cl)c4)[C@H]3SC2)cc1CCCC(=O)O.O=C(O)C(F)(F)F.O=C([O-])C(F)(F)F	2 µg/mL
Cc1cc(SCC2=C(C(=O)[O-])N3C(=O)[C@@H](NC(=O)CSc4cc(Cl)ccc4Cl)[C@H]3SC2)cc(CCC(=O)O)[n+]1-c1cccc(O)c1	4 µg/mL (≈ 5.55 µM)
Cc1cc(SCC2=C(C(=O)[O-])N3C(=O)[C@@H](NC(=O)CSc4cc(Cl)ccc4Cl)[C@H]3SC2)cc(CCC(=O)O)[n+]1CCc1cccs1	4 µg/mL (≈ 5.41 µM)
Cc1cc(SCC2=C(C(=O)[O-])N3C(=O)[C@@H](NC(=O)CSc4cc(Cl)ccc4Cl)[C@H]3SC2)cc(CCC(=O)O)[n+]1Cc1cccs1	4 µg/mL (≈ 5.52 µM)
Cc1cc(SCC2=C(C(=O)[O-])N3C(=O)[C@@H](NC(=O)CSc4cc(Cl)ccc4Cl)[C@H]3SC2)cc(CCc2ccc(Cl)s2)[n+]1CC[C@@H](O)C(=O)O	8 µg/mL (≈ 9.96 µM)
Cc1cc(SCC2=C(C(=O)[O-])N3C(=O)[C@@H](NC(=O)CSc4cc(Cl)ccc4Cl)[C@H]3SC2)cc(CCc2ccccc2)[n+]1CCS(=O)(=O)O	2 µg/mL (≈ 2.6 µM)
CSCCC[n+]1c(C)cc(SCC2=C(C(=O)[O-])N3C(=O)[C@@H](NC(=O)CSc4cc(Cl)ccc4Cl)[C@H]3SC2)cc1CCC(=O)O	2 µg/mL (≈ 2.79 µM)

The compounds below were run on Staphylococcus aureus (assay: Dose required for protective activity against methicillin-resistant Staphylococcus aureus (MRSA) A27223 in mouse following i.m. administration.). Settings: im, read-out: PD50.

SMILES	ED50
Cc1cc(SCC2=C(C(=O)[O-])N3C(=O)[C@@H](NC(=O)CSc4cc(Cl)ccc4Cl)[C@H]3SC2)cc(CCC(=O)O)[n+]1CCO	8.4 mg/kg
C[n+]1ccc(SCC2=C(C(=O)[O-])N3C(=O)[C@@H](NC(=O)CSc4cc(Cl)ccc4Cl)[C@H]3SC2)cc1CCCC(=O)O	5.2 mg/kg
NCCC[n+]1ccc(SCC2=C(C(=O)O)N3C(=O)[C@@H](NC(=O)CSc4cc(Cl)nc(Cl)c4)[C@H]3SC2)cc1CCCC(=O)O.O=C(O)C(F)(F)F.O=C([O-])C(F)(F)F	4.3 mg/kg
Cc1cc(SCC2=C(C(=O)[O-])N3C(=O)[C@@H](NC(=O)CSc4cc(Cl)ccc4Cl)[C@H]3SC2)cc(CCC(=O)O)[n+]1-c1cccc(O)c1	> 25 mg/kg
Cc1cc(SCC2=C(C(=O)[O-])N3C(=O)[C@@H](NC(=O)CSc4cc(Cl)ccc4Cl)[C@H]3SC2)cc(CCC(=O)O)[n+]1CCc1cccs1	> 23 mg/kg
Cc1cc(SCC2=C(C(=O)[O-])N3C(=O)[C@@H](NC(=O)CSc4cc(Cl)ccc4Cl)[C@H]3SC2)cc(CCC(=O)O)[n+]1Cc1cccs1	> 23 mg/kg
Cc1cc(SCC2=C(C(=O)[O-])N3C(=O)[C@@H](NC(=O)CSc4cc(Cl)ccc4Cl)[C@H]3SC2)cc(CCc2ccc(Cl)s2)[n+]1CC[C@@H](O)C(=O)O	> 23 mg/kg
Cc1cc(SCC2=C(C(=O)[O-])N3C(=O)[C@@H](NC(=O)CSc4cc(Cl)ccc4Cl)[C@H]3SC2)cc(CCc2ccccc2)[n+]1CCS(=O)(=O)O	> 25 mg/kg
CSCCC[n+]1c(C)cc(SCC2=C(C(=O)[O-])N3C(=O)[C@@H](NC(=O)CSc4cc(Cl)ccc4Cl)[C@H]3SC2)cc1CCC(=O)O	> 25 mg/kg
